Laboratory results taken from the M2OR odorant receptor database.

How the values were obtained:
Conditions in all cases: stereoisomer not certain
[1] = target: OR10D3 (Homo sapiens) (UniProt Q8NH80)
In short: (§1)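 Whether a receptor–molecule pair is responsive (active) rests on the original authors' judgment that its measured signal was statistically different from baseline. Pairs without that judgment are non-responsive (inactive). Sources used varied assay methods, commonly transient luciferase assays in mammalian cell lines.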

[2] = target: OR10G2 (Homo sapiens) (UniProt Q8NGC3)
Sequence of OR10G2 (Homo sapiens) (Q8NGC3 whole entry): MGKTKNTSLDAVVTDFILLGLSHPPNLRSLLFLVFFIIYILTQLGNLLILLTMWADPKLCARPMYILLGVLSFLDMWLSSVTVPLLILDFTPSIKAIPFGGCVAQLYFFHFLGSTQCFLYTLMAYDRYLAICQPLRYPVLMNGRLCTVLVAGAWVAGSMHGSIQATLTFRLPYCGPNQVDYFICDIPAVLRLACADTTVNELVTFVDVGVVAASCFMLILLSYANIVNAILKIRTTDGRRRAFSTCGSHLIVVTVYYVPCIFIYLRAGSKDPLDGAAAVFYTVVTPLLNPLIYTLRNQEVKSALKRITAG
In short: as §1

[3] = target: OR10G3 (Homo sapiens) (UniProt Q8NGC4)
Sequence of OR10G3 (Homo sapiens) (Q8NGC4 whole entry): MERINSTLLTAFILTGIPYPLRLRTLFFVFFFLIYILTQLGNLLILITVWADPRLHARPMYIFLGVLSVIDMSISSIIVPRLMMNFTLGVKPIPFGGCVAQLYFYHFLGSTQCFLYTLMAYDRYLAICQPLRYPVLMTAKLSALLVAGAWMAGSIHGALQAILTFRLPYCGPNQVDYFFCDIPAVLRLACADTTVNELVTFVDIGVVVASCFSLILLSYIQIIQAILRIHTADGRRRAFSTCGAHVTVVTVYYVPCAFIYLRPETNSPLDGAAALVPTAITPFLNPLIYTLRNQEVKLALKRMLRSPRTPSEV
In short: as §1

[4] = target: OR10G4 (Homo sapiens) (UniProt Q8NGN3)
Sequence of OR10G4 (Homo sapiens) (Q8NGN3 whole entry): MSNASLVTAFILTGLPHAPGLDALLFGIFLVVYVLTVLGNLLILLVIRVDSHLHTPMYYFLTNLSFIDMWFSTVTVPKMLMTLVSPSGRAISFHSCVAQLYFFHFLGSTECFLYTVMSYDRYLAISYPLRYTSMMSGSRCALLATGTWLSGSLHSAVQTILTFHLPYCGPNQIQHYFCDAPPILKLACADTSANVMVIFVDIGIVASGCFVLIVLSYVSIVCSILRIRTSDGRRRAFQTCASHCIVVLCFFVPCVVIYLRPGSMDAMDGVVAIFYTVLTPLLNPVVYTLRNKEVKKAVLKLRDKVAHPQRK
In short: as §1

[5] = target: OR10G6 (Homo sapiens) (UniProt Q8NH81)
Sequence of OR10G6 (Homo sapiens) (Q8NH81 whole entry): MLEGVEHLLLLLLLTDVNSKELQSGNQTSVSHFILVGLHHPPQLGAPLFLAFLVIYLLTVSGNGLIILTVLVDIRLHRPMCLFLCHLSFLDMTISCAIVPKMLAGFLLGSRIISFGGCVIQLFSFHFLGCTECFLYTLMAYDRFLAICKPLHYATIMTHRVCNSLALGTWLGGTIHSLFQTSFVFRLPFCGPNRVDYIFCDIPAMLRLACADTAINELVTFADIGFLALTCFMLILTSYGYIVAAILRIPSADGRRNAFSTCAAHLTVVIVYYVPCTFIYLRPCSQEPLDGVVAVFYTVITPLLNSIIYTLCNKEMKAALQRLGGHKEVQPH
In short: as §1

[6] = target: OR10G7 (Homo sapiens) (UniProt Q8NGN6)
Sequence of OR10G7 (Homo sapiens) (Q8NGN6 whole entry): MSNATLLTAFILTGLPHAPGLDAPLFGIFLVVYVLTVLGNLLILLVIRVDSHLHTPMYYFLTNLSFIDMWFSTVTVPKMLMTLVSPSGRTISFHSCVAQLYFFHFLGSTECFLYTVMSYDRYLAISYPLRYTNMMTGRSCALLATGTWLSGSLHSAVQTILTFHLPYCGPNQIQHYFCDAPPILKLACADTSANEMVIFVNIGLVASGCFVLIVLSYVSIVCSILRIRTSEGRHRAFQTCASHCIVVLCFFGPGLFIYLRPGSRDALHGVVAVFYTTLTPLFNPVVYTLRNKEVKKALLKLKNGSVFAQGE
In short: as §1

[7] = target: OR10G8 (Homo sapiens) (UniProt Q8NGN5)
Sequence of OR10G8 (Homo sapiens) (Q8NGN5 whole entry): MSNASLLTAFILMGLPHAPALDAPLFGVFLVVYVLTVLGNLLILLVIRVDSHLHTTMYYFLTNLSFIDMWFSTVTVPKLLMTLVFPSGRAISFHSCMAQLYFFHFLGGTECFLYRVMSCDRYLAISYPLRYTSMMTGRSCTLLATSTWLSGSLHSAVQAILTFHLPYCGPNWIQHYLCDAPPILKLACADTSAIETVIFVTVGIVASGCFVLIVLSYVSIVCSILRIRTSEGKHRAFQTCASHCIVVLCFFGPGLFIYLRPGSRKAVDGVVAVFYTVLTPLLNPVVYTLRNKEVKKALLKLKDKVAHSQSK
In short: as §1

[8] = target: OR10G9 (Homo sapiens) (UniProt Q8NGN4)
Sequence of OR10G9 (Homo sapiens) (Q8NGN4 whole entry): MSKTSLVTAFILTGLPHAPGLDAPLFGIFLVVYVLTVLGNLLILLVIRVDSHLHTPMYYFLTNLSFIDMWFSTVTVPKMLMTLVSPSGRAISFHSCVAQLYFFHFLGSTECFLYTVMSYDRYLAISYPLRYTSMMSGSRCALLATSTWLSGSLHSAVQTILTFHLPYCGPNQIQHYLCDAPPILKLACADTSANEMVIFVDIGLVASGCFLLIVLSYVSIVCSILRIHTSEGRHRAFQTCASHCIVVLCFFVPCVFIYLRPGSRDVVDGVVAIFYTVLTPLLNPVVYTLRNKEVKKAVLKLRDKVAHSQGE
In short: as §1

[9] = target: OR10H1 (Homo sapiens) (UniProt Q9Y4A9)
Sequence of OR10H1 (Homo sapiens) (Q9Y4A9 whole entry): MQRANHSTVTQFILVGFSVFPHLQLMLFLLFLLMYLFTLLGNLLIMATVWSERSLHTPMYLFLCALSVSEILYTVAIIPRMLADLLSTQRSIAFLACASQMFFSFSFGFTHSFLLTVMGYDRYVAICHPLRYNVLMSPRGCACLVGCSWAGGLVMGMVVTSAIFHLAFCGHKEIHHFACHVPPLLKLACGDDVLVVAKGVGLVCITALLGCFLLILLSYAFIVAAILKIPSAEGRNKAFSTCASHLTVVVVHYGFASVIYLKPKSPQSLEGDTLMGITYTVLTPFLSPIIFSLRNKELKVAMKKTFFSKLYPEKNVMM
In short: as §1

[10] = target: T1, OR10H2 (Homo sapiens) (UniProt O60403)
T1 sequence (whole entry): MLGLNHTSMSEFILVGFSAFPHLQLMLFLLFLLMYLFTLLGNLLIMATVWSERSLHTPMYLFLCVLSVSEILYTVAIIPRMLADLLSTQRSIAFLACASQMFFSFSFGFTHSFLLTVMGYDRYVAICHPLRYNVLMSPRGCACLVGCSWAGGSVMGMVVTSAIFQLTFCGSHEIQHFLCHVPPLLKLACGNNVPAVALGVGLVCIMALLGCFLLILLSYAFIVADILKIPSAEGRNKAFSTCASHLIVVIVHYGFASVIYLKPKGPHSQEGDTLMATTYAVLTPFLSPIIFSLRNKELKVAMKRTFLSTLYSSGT
In short: as §1

[11] = target: OR10H3 (Homo sapiens) (UniProt O60404)
Sequence of OR10H3 (Homo sapiens) (O60404 whole entry): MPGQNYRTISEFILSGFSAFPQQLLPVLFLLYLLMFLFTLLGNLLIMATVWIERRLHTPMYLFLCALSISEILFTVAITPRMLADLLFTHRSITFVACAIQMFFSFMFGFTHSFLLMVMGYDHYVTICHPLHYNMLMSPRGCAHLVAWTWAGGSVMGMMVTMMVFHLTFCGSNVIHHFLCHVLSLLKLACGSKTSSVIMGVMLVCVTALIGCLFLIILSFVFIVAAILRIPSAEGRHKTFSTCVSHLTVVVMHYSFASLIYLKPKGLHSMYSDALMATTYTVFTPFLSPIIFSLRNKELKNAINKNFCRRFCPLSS
In short: as §1

[12] = target: OR10H4 (Homo sapiens) (UniProt Q8NGA5)
Sequence of OR10H4 (Homo sapiens) (Q8NGA5 whole entry): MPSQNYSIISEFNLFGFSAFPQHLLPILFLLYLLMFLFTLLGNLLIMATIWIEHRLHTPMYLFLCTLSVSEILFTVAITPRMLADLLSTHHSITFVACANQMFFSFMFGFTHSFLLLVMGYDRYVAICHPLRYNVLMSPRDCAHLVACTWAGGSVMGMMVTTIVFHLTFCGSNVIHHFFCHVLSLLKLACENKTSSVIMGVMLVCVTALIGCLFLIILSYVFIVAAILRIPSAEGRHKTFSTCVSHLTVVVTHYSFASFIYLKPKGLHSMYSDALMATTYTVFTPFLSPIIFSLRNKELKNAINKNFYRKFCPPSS
In short: as §1

[13] = target: OR10H5 (Homo sapiens) (UniProt Q8NGA6)
Sequence of OR10H5 (Homo sapiens) (Q8NGA6 whole entry): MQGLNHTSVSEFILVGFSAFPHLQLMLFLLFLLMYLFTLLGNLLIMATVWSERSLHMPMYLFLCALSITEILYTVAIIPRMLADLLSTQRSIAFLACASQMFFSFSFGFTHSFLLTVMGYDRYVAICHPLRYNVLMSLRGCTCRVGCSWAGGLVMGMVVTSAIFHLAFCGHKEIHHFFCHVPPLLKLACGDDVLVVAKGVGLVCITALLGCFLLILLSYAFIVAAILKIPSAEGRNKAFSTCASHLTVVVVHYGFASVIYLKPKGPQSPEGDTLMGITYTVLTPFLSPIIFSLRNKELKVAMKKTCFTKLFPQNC
In short: as §1

[14] = target: OR10J1 (Homo sapiens) (UniProt P30954)
In short: as §1

[15] = target: OR10J3 (Homo sapiens) (UniProt Q5JRS4)
Sequence of OR10J3 (Homo sapiens) (Q5JRS4 whole entry): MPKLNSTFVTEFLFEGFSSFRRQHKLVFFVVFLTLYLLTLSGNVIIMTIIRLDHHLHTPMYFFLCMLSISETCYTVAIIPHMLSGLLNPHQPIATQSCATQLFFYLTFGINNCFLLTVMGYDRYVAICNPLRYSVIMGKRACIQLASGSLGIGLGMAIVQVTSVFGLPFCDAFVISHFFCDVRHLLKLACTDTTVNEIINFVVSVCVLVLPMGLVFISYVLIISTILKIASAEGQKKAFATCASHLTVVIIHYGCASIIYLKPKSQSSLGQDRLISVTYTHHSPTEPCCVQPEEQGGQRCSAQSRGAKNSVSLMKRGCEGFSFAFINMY
In short: as §1

[16] = target: T2, OR10J5 (Homo sapiens) (UniProt Q8NHC4)
T2 sequence (whole entry): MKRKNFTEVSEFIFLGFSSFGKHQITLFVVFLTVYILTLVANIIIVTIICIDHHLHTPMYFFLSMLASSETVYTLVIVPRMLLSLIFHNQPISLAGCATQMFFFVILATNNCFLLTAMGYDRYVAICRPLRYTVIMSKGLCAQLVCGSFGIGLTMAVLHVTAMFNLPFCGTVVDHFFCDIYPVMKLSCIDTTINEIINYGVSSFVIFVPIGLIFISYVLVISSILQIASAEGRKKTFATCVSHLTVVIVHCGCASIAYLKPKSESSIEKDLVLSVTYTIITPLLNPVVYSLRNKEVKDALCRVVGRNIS
In short: as §1

[17] = target: OR10K1 (Homo sapiens) (UniProt Q8NGX5)
Sequence of OR10K1 (Homo sapiens) (Q8NGX5 whole entry): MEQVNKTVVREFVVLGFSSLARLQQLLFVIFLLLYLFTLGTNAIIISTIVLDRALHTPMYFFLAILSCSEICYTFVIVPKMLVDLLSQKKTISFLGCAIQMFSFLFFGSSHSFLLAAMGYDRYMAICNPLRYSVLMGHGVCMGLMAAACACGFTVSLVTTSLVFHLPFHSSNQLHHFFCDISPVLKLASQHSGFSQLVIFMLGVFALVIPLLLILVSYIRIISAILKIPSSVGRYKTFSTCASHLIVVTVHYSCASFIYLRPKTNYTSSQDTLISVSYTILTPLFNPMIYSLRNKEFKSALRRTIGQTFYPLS
In short: as §1

[18] = target: OR10P1 (Homo sapiens) (UniProt Q8NGE3)
Sequence of OR10P1 (Homo sapiens) (Q8NGE3 whole entry): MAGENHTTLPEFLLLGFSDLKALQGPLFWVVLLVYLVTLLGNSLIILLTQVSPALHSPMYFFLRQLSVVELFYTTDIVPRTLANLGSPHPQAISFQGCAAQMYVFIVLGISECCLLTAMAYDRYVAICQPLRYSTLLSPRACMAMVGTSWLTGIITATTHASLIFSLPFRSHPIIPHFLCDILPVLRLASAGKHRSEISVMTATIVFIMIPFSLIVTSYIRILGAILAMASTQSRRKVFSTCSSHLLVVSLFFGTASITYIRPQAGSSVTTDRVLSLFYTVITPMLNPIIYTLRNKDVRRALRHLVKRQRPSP
In short: as §1

[19] = target: OR10J4 (Homo sapiens) (UniProt P0C629)
Sequence of OR10J4 (Homo sapiens) (P0C629 whole entry F198I): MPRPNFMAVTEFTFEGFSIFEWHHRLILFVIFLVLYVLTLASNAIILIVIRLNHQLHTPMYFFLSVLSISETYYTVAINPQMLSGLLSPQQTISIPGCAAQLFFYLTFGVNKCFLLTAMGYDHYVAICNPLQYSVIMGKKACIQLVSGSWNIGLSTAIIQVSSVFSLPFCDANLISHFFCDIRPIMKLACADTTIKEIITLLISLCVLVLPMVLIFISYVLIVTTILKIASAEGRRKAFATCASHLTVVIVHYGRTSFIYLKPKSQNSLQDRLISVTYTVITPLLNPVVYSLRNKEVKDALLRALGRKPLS
In short: as §1

[20] = target: OR10K2 (Homo sapiens) (UniProt Q6IF99)
In short: as §1

C=CCOC(=O)Cc1ccccc1
odorant receptor agonist call [1]: inactive
odorant receptor agonist call [2]: inactive
odorant receptor agonist call [3]: inactive
odorant receptor agonist call [4]: inactive
odorant receptor agonist call [5]: inactive
odorant receptor agonist call [6]: inactive
odorant receptor agonist call [7]: inactive
odorant receptor agonist call [8]: inactive
odorant receptor agonist call [9]: inactive
odorant receptor agonist call [10]: inactive
odorant receptor agonist call [11]: inactive
odorant receptor agonist call [12]: inactive
odorant receptor agonist call [13]: inactive
odorant receptor agonist call [14]: inactive
odorant receptor agonist call [15]: inactive
odorant receptor agonist call [16]: inactive
odorant receptor agonist call [17]: inactive
odorant receptor agonist call [18]: inactive

O=CC=Cc1ccccc1
odorant receptor agonist call [10]: active

Cc1c([N+](=O)[O-])c(C)c([N+](=O)[O-])c(C(C)(C)C)c1[N+](=O)[O-]
odorant receptor agonist call [2]: inactive
odorant receptor agonist call [3]: inactive
odorant receptor agonist call [4]: inactive
odorant receptor agonist call [5]: inactive
odorant receptor agonist call [6]: inactive
odorant receptor agonist call [7]: inactive
odorant receptor agonist call [8]: inactive
odorant receptor agonist call [9]: inactive
odorant receptor agonist call [10]: inactive
odorant receptor agonist call [11]: inactive
odorant receptor agonist call [12]: inactive
odorant receptor agonist call [13]: inactive
odorant receptor agonist call [15]: inactive
odorant receptor agonist call [19]: inactive
odorant receptor agonist call [16]: inactive
odorant receptor agonist call [17]: inactive
odorant receptor agonist call [20]: inactive
odorant receptor agonist call [18]: inactive

O=c1cc(O)c2ccccc2o1
odorant receptor agonist call [16]: inactive

C=CCc1ccccc1
odorant receptor agonist call [16]: inactive

CCC1CCC(=O)O1 (stereo not given)
odorant receptor agonist call [16]: inactive
